In brackets after ≈: the same amount, converted by molar mass. Activity calls are given as the source filed them. No cut-off for these calls is given here.
Columns and labels:
[1] = Half life in human liver microsomes at 1 uM preincubated with NADP+ for 5 mins prior to compound addition by HPLC-MRM-MS analysis; assay type: ADME, Microsome
How it was run: (§1)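 Pooled HLM at 1 mg/mL protein in 100 mM PBS pH 7.4 with an NADPH-regenerating mix: G6P 10 mM, NADP+ 2 mM, MgCl2 5 mM, G6PDH 1.5 U/mL (stock concentrations). Pre-incubated 5 min at 37 °C, then compound added to 1 μM final (1% DMSO).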

[2] = tested on: Mycobacteroides abscessus; assay: Antitubercular activity against Mycobacterium abscessus Bamboo assessed as inhibition of bacterial growth at 100 uM measured after 3 days by broth microdilution method; assay type: functional; conditions: 72 h, time 3 day
How it was run: (§2)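 Twofold serial dilutions inoculated at OD600 0.05; incubated at 37 °C, shaking at 110 rpm, for 3 days (M. abscessus Bamboo) or 4 days (M. avium 11). […] Clarithromycin positive control; data representative of two independent replicates.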

[3] = tested on: Mycobacterium tuberculosis; assay: Antitubercular activity against Mycobacterium tuberculosis H37Rv assessed as inhibition of bacterial growth incubated for 7 days by REMA method; assay type: functional
Mycobacterium avium [4] = assay: Antitubercular activity against Mycobacterium avium 11 assessed as inhibition of bacterial growth at 100 uM measured after 4 days by broth microdilution method; assay type: functional; conditions: Mycobacterium avium, 11, 96 h, time 4 day
[5] = Metabolic stability of the compound in human liver microsomes assessed as parent residual fraction at 1 uM preincubated with NADP+ for 5 mins prior to compound addition by HPCLC-MRM-MS analysis; assay type: ADME, Microsome; conditions: read-out: Stability; how it was run: as §1
[6] = Cytotoxicity against human THP-1 cells assessed as reduction in cell viability measured after 72 hrs by MTT assay; assay type: toxicity, cell-based
How it was run: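 THP-1 monocytes were differentiated to macrophages with PMA 100 ng/mL for 72 h. They were then exposed to compounds at 1, 10, 50 and 100 μM for 72 h, each tested twice. MTT at 1 mg/mL in RPMI with 5% FBS was added for 2 h at 37 °C; formazan was dissolved in DMSO and read at 570 nm. Viability is given as % of control; IC50 from non-linear regression.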

Mycobacterium marinum [7] = assay: Antitubercular activity against Mycobacterium marinum ATCC BAA-535 assessed as inhibition of bacterial growth measured after 3 weeks by broth microdilution method; assay type: functional; conditions: ATCC BAA-535, 504 h
[8] = tested on: Mycobacteroides abscessus; assay: Antitubercular activity against Mycobacterium abscessus Bamboo assessed as inhibition of bacterial growth upto 100 uM measured after 3 days by broth microdilution method; assay type: functional, organism-based; conditions: time 3.0 day; how it was run: as §2
Mycobacterium avium [9] = assay: Antitubercular activity against Mycobacterium avium 11 assessed as inhibition of bacterial growth upto 100 uM measured after 4 days by broth microdilution method; assay type: functional, organism-based; conditions: time 4.0 day; how it was run: as §2
Mycobacterium marinum [10] = conditions: ATCC BAA-535, time 3.0 weeks
[11] = Drug metabolism in human liver microsomes assessed as 5-(2-((4-(hydroxymethyl)phenyl)amino)thiazol-4-yl)-N-(pyridin-2-yl)isoxazole-3-carboxamide formation at 100 uM measured after 180 mins by HR-MS analysis; assay type: ADME, Microsome; conditions: 3 h
How it was run: (§3)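 Metabolite ID: test compound at 100 μM initial concentration in pooled HLM incubates. Aliquots were taken at start and after 180 min, quenched with ACN, centrifuged and analysed by full-scan LC-HR-MS (Orbitrap, ESI+ and ESI−, resolution 15000). Data-dependent CID MS/MS was acquired at 30–35 V.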

[12] = Drug metabolism in human liver microsomes assessed as retention time of 5-(2-((3-hydroxy-4-methylphenyl)amino)thiazol-4-yl)-N-(pyridin-2-yl)isoxazole-3-carboxamide at 250 nM by HPLC-MS/MS analysis; assay type: ADME, Microsome; conditions: 0.25 µM
How it was run: (§4)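 Spiking: 10 μL HLM incubate was diluted with 90 μL ACN alone or with 250 nM of each synthetic hydroxylated standard in ACN. After centrifugation, HPLC-MS/MS retention times were compared for co-elution with the metabolites.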

[13] = Drug metabolism in human liver microsomes assessed as 5-(2-((3-hydroxy-4-methylphenyl)amino)thiazol-4-yl)-N-(pyridin-2-yl)isoxazole-3-carboxamide formation at 100 uM measured after 180 mins by HR-MS analysis; assay type: ADME, Microsome; conditions: 3 h; how it was run: as §3
[14] = Drug metabolism in human liver microsomes assessed as retention time of metabolite with molecular mass [M+30] at 250 nM by HPLC-MS/MS analysis; assay type: ADME, Microsome; conditions: 0.25 µM
[15] = Drug metabolism in human liver microsomes assessed as retention time of 5-(2-((4-(hydroxymethyl)phenyl)amino)thiazol-4-yl)-N-(pyridin-2-yl)isoxazole-3-carboxamide at 250 nM by HPLC-MS/MS analysis; assay type: ADME, Microsome; conditions: 0.25 µM; how it was run: as §4
[16] = Mycobacterium tuberculosis, H37Rv, 168 h, time 7 day, read-out: MIC90

O=C(Nc1ccccn1)c1cc(-c2csc(Nc3ccccc3)n2)on1
t1/2 [1]: 66 min
inhibition at 100 µM [2]: 50%
MIC90 [3, 16]: > 20 µg/mL
inhibition at 100 µM (Mycobacterium avium [4]): 50%

Nc1nc(-c2cc(C(=O)Nc3ccccn3)no2)cs1
remaining at 1 µM [5]: 96%
MIC90 [3, 16]: > 20 µg/mL

Cc1ccc(Nc2nc(-c3cc(C(=O)Nc4cccc(C)n4)no3)cs2)cc1
IC50 at 72 h [6]: 66.8 µg/mL (≈ 171 µM)
MIC90 (Mycobacterium marinum [7]): 1 µg/mL (≈ 2.55 µM)

Cc1ccc(Nc2nc(-c3cc(C(=O)Nc4ccncc4)no3)cs2)cc1
MIC90 [3, 16]: 1 µg/mL (≈ 2.65 µM)
Activity [8]: inactive
IC50 at 72 h [6]: 29.9 µg/mL (≈ 79.2 µM)
Activity (Mycobacterium avium [9]): inactive

O=C(Nc1ccccn1)c1cc(C(=O)Nc2nc3ccccc3s2)on1
MIC90 (Mycobacterium marinum [10]): inactive
MIC90 ([3]; time 7.0 day): inactive

Cc1ccc(Nc2nc(-c3cc(C(=O)Nc4cccc(F)c4)no3)cs2)cc1
MIC90 [3, 16]: 2.5 µg/mL (≈ 6.34 µM)
Activity [8]: inactive
Activity (Mycobacterium avium [9]): inactive

O=C(Nc1ccccc1)c1cc(-c2csc(Nc3ccccc3)n2)on1
t1/2 [1]: 43 min
inhibition at 100 µM [2]: 50%
MIC90 [3, 16]: 1.25 µg/mL (≈ 3.45 µM)
inhibition at 100 µM (Mycobacterium avium [4]): 50%
IC50 at 72 h [6]: 11.9 µg/mL (≈ 32.8 µM)

Cc1ccc(Nc2nc(-c3cc(C(=O)Nc4cccc(O)c4)no3)cs2)cc1
MIC90 [3, 16]: 0.5 µg/mL (≈ 1.27 µM)
Activity [8]: inactive
IC50 at 72 h [6]: 48.7 µg/mL (≈ 124 µM)
Activity (Mycobacterium avium [9]): inactive

Cc1ccc(Nc2nc(-c3cc(C(=O)Nc4ccccc4C)no3)cs2)cc1
MIC90 [3, 16]: 1 µg/mL (≈ 2.56 µM)
Activity [8]: inactive
IC50 at 72 h [6]: 63.7 µg/mL (≈ 163 µM)
Activity (Mycobacterium avium [9]): inactive

O=C(Nc1ccc(O)cc1)c1cc(C(=O)Nc2nc3ccccc3s2)on1
MIC90 (Mycobacterium marinum [10]): inactive
MIC90 ([3]; time 7.0 day): inactive

Cc1ccc(Nc2nc(-c3cc(C(=O)Nc4ccccc4)no3)co2)cc1
MIC90 [3, 16]: 1 µg/mL (≈ 2.77 µM)
Activity [8]: inactive
IC50 at 72 h [6]: > 100 µg/mL
Activity (Mycobacterium avium [9]): inactive

O=C(Nc1ccccc1)c1cc(-c2csc(Nc3ccc(Cl)cc3)n2)on1
t1/2 [1]: 59 min
MIC90 [3, 16]: 1.25 µg/mL (≈ 3.15 µM)
IC50 at 72 h [6]: > 100 µg/mL
MIC90 (Mycobacterium marinum [7]): 2 µg/mL (≈ 5.04 µM)

Cc1ccc(Nc2nc(-c3cc(C(=O)Nc4ccc(O)cc4)no3)cs2)cc1O
t1/2 [1]: 19 min
MIC90 [3, 16]: 5 µg/mL (≈ 12.2 µM)

Cc1ccc(Nc2nc(-c3cc(C(=O)Nc4cccc(C)c4)no3)cs2)cc1
MIC90 [3, 16]: 0.5 µg/mL (≈ 1.28 µM)
Activity [8]: inactive
IC50 at 72 h [6]: 10.7 µg/mL (≈ 27.4 µM)
Activity (Mycobacterium avium [9]): inactive

O=C(Nc1ccccc1)c1cc(-c2csc(Nc3cc(Cl)c(Cl)c(Cl)c3)n2)on1
remaining at 1 µM [5]: 101%
MIC90 [3, 16]: > 20 µg/mL

Cc1ccc(Nc2nc(-c3cc(C(=O)Nc4ccc(F)cc4)no3)cs2)cc1
MIC90 [3, 16]: 1 µg/mL (≈ 2.54 µM)
Activity [8]: inactive
IC50 at 72 h [6]: 46.8 µg/mL (≈ 119 µM)
Activity (Mycobacterium avium [9]): inactive

O=C(Nc1ccccn1)c1cc(-c2csc(Nc3ccc(C(F)(F)F)cc3)n2)on1
remaining at 1 µM [5]: 85%
MIC90 [3, 16]: > 20 µg/mL

O=C(Nc1cccc(F)c1)c1cc(C(=O)Nc2nc3ccccc3s2)on1
MIC90 (Mycobacterium marinum [10]): inactive
MIC90 ([3]; time 7.0 day): inactive

Cc1ccc(Nc2nc(-c3cc(C(=O)Nc4ccccn4)no3)cs2)cc1O
MIC90 [3, 16]: 5 µg/mL (≈ 12.7 µM)
Activity [8]: inactive
IC50 at 72 h [6]: > 100 µg/mL
Activity (Mycobacterium avium [9]): inactive

Cc1ccc2nc(NC(=O)c3cc(C(=O)Nc4ccc(O)cc4)no3)sc2c1
MIC90 (Mycobacterium marinum [10]): inactive
MIC90 ([3]; time 7.0 day): inactive

Cc1cccc(NC(=O)c2cc(C(=O)Nc3nc4ccccc4s3)on2)c1
MIC90 (Mycobacterium marinum [10]): inactive
MIC90 ([3]; time 7.0 day): inactive

Cc1ccc2nc(NC(=O)c3cc(C(=O)Nc4ccccn4)no3)sc2c1
MIC90 (Mycobacterium marinum [10]): inactive
MIC90 ([3]; time 7.0 day): inactive

O=C(Nc1ccccc1)c1cc(-c2csc(Nc3cccc(O)c3)n2)on1
t1/2 [1]: 34 min
MIC90 [3, 16]: 5 µg/mL (≈ 13.2 µM)

O=C(Nc1ccccc1)c1cc(C(=O)Nc2nc3ccccc3s2)on1
MIC90 (Mycobacterium marinum [10]): inactive
MIC90 ([3]; time 7.0 day): inactive

Cc1ccc(Nc2nc(-c3cc(C(=O)Nc4ccsc4)no3)cs2)cc1
MIC90 [3, 16]: 1 µg/mL (≈ 2.61 µM)
IC50 at 72 h [6]: > 100 µg/mL
MIC90 (Mycobacterium marinum [7]): 1 µg/mL (≈ 2.61 µM)

O=C(Nc1ccccn1)c1cc(-c2csc(Nc3cc(Cl)c(Cl)c(Cl)c3)n2)on1
remaining at 1 µM [5]: 102%
MIC90 [3, 16]: > 20 µg/mL

Cc1cc(C)cc(Nc2nc(-c3cc(C(=O)Nc4ccccc4)no3)cs2)c1
MIC90 [3, 16]: 1 µg/mL (≈ 2.56 µM)
Activity [8]: inactive
IC50 at 72 h [6]: 70.9 µg/mL (≈ 182 µM)
Activity (Mycobacterium avium [9]): inactive

Cc1ccc(Nc2nc(-c3cc(C(=O)Nc4ccccn4)no3)cs2)cc1
t1/2 [1]: 16 min
MIC90 [3, 16]: 0.5 µg/mL (≈ 1.32 µM)
Drug metabolism [11]: Metabolite_Detected
IC50 at 72 h [6]: 22 µg/mL (≈ 58.3 µM)
Retention_time [12]: 23.73 min
Drug metabolism [13]: Metabolite_Detected
Retention_time [14]: 21.97 min
MIC90 (Mycobacterium marinum [7]): 0.5 µg/mL (≈ 1.32 µM)
Retention_time [15]: 21.01 min

O=C(Nc1cccc(O)c1)c1cc(C(=O)Nc2nc3ccccc3s2)on1
MIC90 (Mycobacterium marinum [10]): inactive
MIC90 ([3]; time 7.0 day): inactive

O=C(Nc1ccccc1)c1cc(-c2csc(Nc3ccc(C(F)(F)F)cc3)n2)on1
remaining at 1 µM [5]: 71%
MIC90 [3, 16]: > 20 µg/mL

Cc1ccc(Nc2nc(-c3cc(C(=O)Nc4cc(C)ccn4)no3)cs2)cc1
inhibition at 100 µM [2]: 50%
MIC90 [3, 16]: 1 µg/mL (≈ 2.55 µM)
inhibition at 100 µM (Mycobacterium avium [4]): 50%
IC50 at 72 h [6]: 86.3 µg/mL (≈ 220 µM)

Cc1ccc(Nc2nc(-c3cc(C(=O)Nc4ccc(O)cc4)no3)cs2)cc1
MIC90 [3, 16]: 0.5 µg/mL (≈ 1.27 µM)
Activity [8]: inactive
IC50 at 72 h [6]: 79.1 µg/mL (≈ 202 µM)
Activity (Mycobacterium avium [9]): inactive
MIC90 (Mycobacterium marinum [7]): 1 µg/mL (≈ 2.55 µM)

Nc1nc(-c2cc(C(=O)Nc3ccccc3)no2)cs1
remaining at 1 µM [5]: 97%
MIC90 [3, 16]: > 20 µg/mL

Source: ChEMBL document CHEMBL5335768, “Expanding the knowledge around antitubercular 5-(2-aminothiazol-4-yl)isoxazole-3-carboxamides: Hit-to-lead optimization and release of a novel antitubercular chemotype via scaffold derivatization” (Eur J Med Chem, 2023)
